Measured values: ChEMBL document CHEMBL2439952, “Synthesis and anti-Trypanosoma cruzi activity of naphthoquinone-containing triazoles: electrochemical studies on the effects of the quinoidal moiety” (Bioorg Med Chem, 2013)

Experiments:
[1] = tested on: Trypanosoma cruzi; experiment: Antitrypanosomal activity against trypomastigote form of Trypanosoma cruzi Y assessed as parasite growth inhibition after 24 hrs by Neubauer cell counting method; format: functional, organism-based
[2] = Selectivity index, ratio of LC50 for mouse HMC to IC50 for trypomastigote form of Trypanosoma cruzi Y
Outline: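 Ratio of 24 h LC50 to 24 h IC50. The LC50 came from PrestoBlue on primary mouse embryo heart muscle cells. The IC50 came from Y strain bloodstream trypomastigotes taken at peak parasitaemia from infected albino mice, isolated by differential centrifugation, and held at 10^7 cells/mL in DME with 10% mouse blood. DMSO was at most 0.5%.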

[3] = tested on: Trypanosoma cruzi; experiment: Potency index, ratio of benznidazole IC50 to compound IC50 for trypomastigote form of Trypanosoma cruzi Y; format: functional
[4] = Cytotoxicity against mouse HMC after 24 hrs by PrestoBlue staining-based assay; details: mouse HMC cells, read-out: LC50
Outline: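 Primary heart muscle cells from 18-day-old mouse embryo hearts, dissociated with trypsin and collagenase in PBS pH 7.2. Seeded at 6x10^4 cells/well in RPMI-1640 (pH 7.2), 10% FBS, 2 mM glutamine, 24 h, 37°C. Treated 24 h at 37°C in phenol-red-free supplemented medium. PrestoBlue 5 h, read at 570 and 600 nm. LC50 = concentration damaging 50% of cells versus untreated.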

SMILES	IC50 [1] [µM]	also measured
O=C1C(Cl)=C(NCc2cn(CN3C(=O)c4ccccc4C3=O)nn2)C(=O)c2ccccc21	> 4000	–
CC1(C)Oc2c(c3nccnc3c3ccccc23)C1n1cc(-c2ccccc2)nn1 (stereo not given)	> 4000	–
CC1(C)OC2=C(C(=O)c3ccccc3C2=O)C1n1cc(-c2ccccc2)nn1 (stereo not given)	> 4000	–
CC1(C)CC(N=[N+]=[N-])C2=C(O1)C(=O)c1ccccc1C2=O (stereo not given)	318	–
CCC(C)(O)c1cn(C2CC(C)(C)OC3=C2C(=O)c2ccccc2C3=O)nn1 (stereo not given)	> 500	–
O=C1C(Br)=C(NCc2cn(-c3cccc([N+](=O)[O-])c3)nn2)C(=O)c2ccccc21	> 4000	–
O=C1C(Br)=C(NCc2cn(CCN3C(=O)c4ccccc4C3=O)nn2)C(=O)c2ccccc21	> 4000	–
CC1(C)OC2=C(C(=O)c3ccccc3C2=O)C1n1cc(C2CCCCC2)nn1 (stereo not given)	> 1500	–
CC1(C)Oc2c(c3nc4ccccc4nc3c3ccccc23)C1n1cc(-c2ccccc2)nn1 (stereo not given)	> 1500	–
O=C1C=C(NCc2cn(CN3C(=O)c4ccccc4C3=O)nn2)C(=O)c2ccccc21	> 4000	–
CC1(C)OC2=C(C(=O)C(=O)c3ccccc32)C1n1cc(CNC2=C(Br)C(=O)c3ccccc3C2=O)nn1 (stereo not given)	6.8	Ratio LC50/IC50 [2]: 9.3; Ratio IC50 [3]: 15; CC50 at 24 h [4]: 63.1 µM
CCCCCCc1cn(C2C3=C(OC2(C)C)C(=O)c2ccccc2C3=O)nn1 (stereo not given)	> 2000	–
CC1(C)OC2=C(C(=O)/C(=N\O)c3ccccc32)C1n1cc(-c2ccccc2)nn1 (stereo not given)	> 3200	–
CC1(C)OC2=C(C(=O)C(=O)c3ccccc32)C1n1cc(CNC2=CC(=O)c3ccccc3C2=O)nn1 (stereo not given)	80.8	Ratio LC50/IC50 [2]: < 1.5; CC50 at 24 h [4]: < 125 µM
O=C1C(Br)=C(NCc2cn(CCCN3C(=O)c4ccccc4C3=O)nn2)C(=O)c2ccccc21	> 4000	–
CC1(C)OC2=C(C(=O)C(=O)c3ccccc32)C1n1cc(CNC2=C(Cl)C(=O)c3ccccc3C2=O)nn1 (stereo not given)	8.2	Ratio LC50/IC50 [2]: 34.3; Ratio IC50 [3]: 12; CC50 at 24 h [4]: 282 µM
O=C1C=C(NCc2cn(CCCCN3C(=O)c4ccccc4C3=O)nn2)C(=O)c2ccccc21	> 4000	–

Now from value to molecule, other results behind:

IC50 [1] [µM]	SMILES	also measured
> 4000	O=C1C(Cl)=C(NCc2cn(CCN3C(=O)c4ccccc4C3=O)nn2)C(=O)c2ccccc21	–
> 4000	O=C1C=C(NCc2cn(CCN3C(=O)c4ccccc4C3=O)nn2)C(=O)c2ccccc21	–
> 4000	CCC(C)(O)c1cn(C2C3=C(OC2(C)C)C(=O)c2ccccc2C3=O)nn1 (stereo not given)	–
> 4000	CCCCCc1cn(C2CC(C)(C)OC3=C2C(=O)c2ccccc2C3=O)nn1 (stereo not given)	–
> 4000	O=C1C(Cl)=C(NCc2cn(CCCN3C(=O)c4ccccc4C3=O)nn2)C(=O)c2ccccc21	–
> 4000	O=C1C=C(NCc2cn(-c3cccc([N+](=O)[O-])c3)nn2)C(=O)c2ccccc21	–
> 4000	O=C1C(Br)=C(NCc2cn(CN3C(=O)c4ccccc4C3=O)nn2)C(=O)c2ccccc21	–
> 2000	CC1(C)CC(n2cc(C3CCCCC3)nn2)C2=C(O1)C(=O)c1ccccc1C2=O (stereo not given)	–
> 4000	O=C1C=C(NCc2cn(CCCN3C(=O)c4ccccc4C3=O)nn2)C(=O)c2ccccc21	–
17.3	CC1(C)OC2=C(C(=O)C(=O)c3ccccc32)C1n1cc(-c2ccccc2)nn1 (stereo not given)	–
